Data on twelve compounds can be found in ChEMBL document CHEMBL5356992, “New nitazoxanide derivatives: design, synthesis, biological evaluation, and molecular docking studies as antibacterial and antimycobacterial agents” (RSC Med Chem, 2023).

Each structure is given as a SMILES string. In brackets after ≈: the same amount, converted by molar mass. Bounds are passed on as bounds.

One series has as its system Helicobacter pylori. Put plainly: Antibacterial activity against Helicobacter pylori ATCC 700392 by broth microdilution method. The series is classed as functional. Put shortly:
(§1)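 CLSI broth microdilution on wild-type strains. E. coli ATCC 8739, P. aeruginosa ATCC 27853 and K. pneumoniae ATCC 10031 served as Gram-negatives. S. aureus ATCC 6538 and E. faecalis ATCC 19433 served as Gram-positives. H. pylori ATCC 700392 was tested as the […]. Ciprofloxacin was the reference drug. MIC is given in μM as the mean of three experiments.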
In general terms: Broth dilution looks for growth in wells or tubes with falling amounts of substance.

Series [1] deals with Klebsiella pneumoniae. Put plainly: Antibacterial activity against Klebsiella pneumoniae ATCC 10031 by broth microdilution method. The series is classed as functional. In outline:
as §1

The subject of series [2] is Escherichia coli. Description: Antibacterial activity against Escherichia coli ATCC 8739 by broth microdilution method. The series is classed as functional. In outline: as §1
In the next series the test system is RAW264.7. Description: Cytotoxicity against mouse RAW264.7 cells at 25 ug/ml incubated for 48 hrs by MTT assay. The series is classed as toxicity, cell-based. The following applies: raw264.7, 48 h, at 25 µg/mL. Put shortly:
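RAW 264.7 mouse macrophages were grown in RPMI with 10% FBS plus penicillin/streptomycin to 80–90% confluency. About 5000 cells/well were seeded on poly-L-lysine-coated plates and held 24 h at 37 °C, 5% CO2. Compound was added at 25 μg mL−1 for 48 h at 37 °C. MTT (0.5 mg mL−1) was added for 3 h, and formazan was read at 595 and 625 nm. Result is % inhibition.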

In series [3] the test system is Pseudomonas aeruginosa. Put plainly: Antibacterial activity against Pseudomonas aeruginosa ATCC 27853 by broth microdilution method. The class given is functional. Put shortly: as §1
Series [4] in a line: Selectivity index, ratio of cytotoxicity against mouse RAW264.7 cells to MIC for Mycobacterium tuberculosis H37Rv. The series is classed as toxicity, cell-based. The following applies: read-out: Selectivity Index. Put shortly:
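SI is cytotoxicity divided by the MABA MIC (μg mL⁻¹) against H37Rv. For cytotoxicity, RAW 264.7 cells were grown in RPMI with 10% FBS and penicillin/streptomycin. About 5000 cells per well were seeded on poly-L-lysine plates and held 24 h at 37 °C, 5% CO2. Compounds were added at 25 μg mL⁻¹ for 48 h, then MTT (0.5 mg mL⁻¹) for 3 h. Formazan was read at 595/625 nm and reported as % inhibition.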

Series [5] deals with Staphylococcus aureus. Description: Antibacterial activity against Staphylococcus aureus ATCC 6538 by broth microdilution method. The class given is functional. Put shortly:
as §1

In series [6] the test system is Enterococcus faecalis. Description: Antibacterial activity against Enterococcus faecalis ATCC 19433 by broth microdilution method. The class given is functional. Put shortly:
as §1

The subject of series [7] is Mycobacterium tuberculosis. Put plainly: Antimycobacterial activity against Mycobacterium tuberculosis H37Rv incubated for 7 days by alamar blue assay. The class given is functional. The following applies: 168 h, time 7 day. Put shortly:
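Two-fold serial dilutions in 7H9-S, with growth and sterile controls, incubated at 37 °C for 7 days. Alamar Blue then added and incubated overnight. MIC is the lowest concentration preventing the blue-to-pink change. Means of three experiments.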

The test system of series [8] is Escherichia coli. Description: Potency index, ratio of nitazoxanide MIC to test compound MIC for antibacterial activity against Escherichia coli ATCC 8739. The class given is functional.
Series [9] relates to Klebsiella pneumoniae. Put plainly: Potency index, ratio of nitazoxanide MIC to test compound MIC for antibacterial activity against Klebsiella pneumoniae ATCC 10031. The class given is functional.
The test system of series [10] is Enterococcus faecalis. Description: Potency index, ratio of nitazoxanide MIC to test compound MIC for antibacterial activity against Enterococcus faecalis ATCC 19433. The series is classed as functional.
In series [11] the test system is Pseudomonas aeruginosa. Description: Potency index, ratio of nitazoxanide MIC to test compound MIC for antibacterial activity against Pseudomonas aeruginosa ATCC 27853. The series is classed as functional.
Series [12] relates to Staphylococcus aureus. Description: Potency index, ratio of nitazoxanide MIC to test compound MIC for antibacterial activity against Staphylococcus aureus ATCC 6538. The series is classed as functional.

`CC(=O)Oc1ccccc1C(=O)Nc1ncc([N+](=O)[O-])s1` [NITAZOXANIDE]: the MIC (as a rule, the smallest concentration in the dilution series that meets the test's criterion for growth inhibition) against Helicobacter pylori came out at 13 µM (≈ 4 µg/mL); in the series on Klebsiella pneumoniae [1] it was 182 µM (≈ 56 µg/mL); against Escherichia coli [2], 104 µM (≈ 32 µg/mL); with Pseudomonas aeruginosa [3], 417 µM (≈ 128 µg/mL); in the series on Staphylococcus aureus [5] it was 104 µM (≈ 32 µg/mL); against Enterococcus faecalis [6], 156 µM (≈ 48 µg/mL). In addition, in the series with RAW264.7, the Cell growth inhibition is 20.65%. In addition, the selectivity ratio in series [4] worked out at 4.

On to `O=C(Nc1ncc([N+](=O)[O-])s1)c1ccc(-n2cc(CO)nn2)cc1O`, for which the MIC is 44.1 µM (≈ 16 µg/mL) with Helicobacter pylori; 88.3 µM (≈ 32 µg/mL) in the series on Klebsiella pneumoniae [1]; 353 µM (≈ 128 µg/mL) against Pseudomonas aeruginosa [3]; over 25 µg/mL in series [7]; 132 µM (≈ 48 µg/mL) against Enterococcus faecalis [6].

Take `O=C(Nc1ncc([N+](=O)[O-])s1)c1ccc(-n2cc(CN3CCCCC3)nn2)cc1O`: the MIC against Helicobacter pylori is 1.74 µM (≈ 0.747 µg/mL); with Klebsiella pneumoniae [1], 1190 µM (≈ 512 µg/mL); against Escherichia coli [2], 74.5 µM (≈ 32 µg/mL); in [7], over 25 µg/mL; in the series with Staphylococcus aureus [5], 9.31 µM (≈ 4 µg/mL); against Enterococcus faecalis [6] it was 27.9 µM (≈ 12 µg/mL).

`COC(=O)c1cn(-c2ccc(C(=O)Nc3ncc([N+](=O)[O-])s3)c(O)c2)nn1`: the MIC was 3.84 µM (≈ 1.5 µg/mL) against Helicobacter pylori; 5.12 µM (≈ 2 µg/mL) in the series with Klebsiella pneumoniae [1]; 3.84 µM (≈ 1.5 µg/mL) in the series on Escherichia coli [2]; 15.4 µM (≈ 6 µg/mL) with Pseudomonas aeruginosa [3]; over 25 µg/mL in [7]; 10.2 µM (≈ 4 µg/mL) in the series with Staphylococcus aureus [5]. The Ratio is 20 with Escherichia coli [8] and “<=20” with Klebsiella pneumoniae [9].

Take `O=C(Nc1ncc([N+](=O)[O-])s1)c1ccc(-n2cc(CN3CCN(c4ccccc4)CC3)nn2)cc1O`: the MIC is 31.6 µM (≈ 16 µg/mL) in the series on Helicobacter pylori; 253 µM (≈ 128 µg/mL) against Klebsiella pneumoniae [1]; 11.8 µM (≈ 6 µg/mL) in the series on Escherichia coli [2]; 2.96 µM (≈ 1.5 µg/mL) in the series with Pseudomonas aeruginosa [3]; over 25 µg/mL in [7]; 505 µM (≈ 256 µg/mL) in the series on Staphylococcus aureus [5]. For the same compound, it took 1.97 µM (≈ 0.998 µg/mL) to inhibit growth in the series on Enterococcus faecalis [6] (MIC). Also, the Ratio in the series with Enterococcus faecalis [10] is reported as 25; with Pseudomonas aeruginosa [11], over 50.

With `O=C(Nc1ncc([N+](=O)[O-])s1)c1ccc(-n2cc(CN3C(=O)C(=O)c4ccccc43)nn2)cc1O`, the MIC in the series on Helicobacter pylori was 130 µM (≈ 64 µg/mL); with Pseudomonas aeruginosa [3], 16.3 µM (≈ 8 µg/mL); in series [7], over 25 µg/mL; with Staphylococcus aureus [5], 32.5 µM (≈ 16 µg/mL); in the series on Enterococcus faecalis [6], 4.06 µM (≈ 2 µg/mL). The Ratio with Enterococcus faecalis [10] is recorded as 25.

Regarding `NNC(=O)c1ccncc1` [ISONIAZID], the MIC in series [7] turned out to be 0.05 µg/mL (≈ 0.365 µM).

With `O=C(Nc1ncc([N+](=O)[O-])s1)c1ccc(-n2cc(CN3C(=O)C(=O)c4cc(Br)ccc43)nn2)cc1O`, the MIC against Helicobacter pylori was 3.5 µM (≈ 2 µg/mL); against Klebsiella pneumoniae [1] it was 4.38 µM (≈ 2.5 µg/mL); in the series on Escherichia coli [2] it was 21 µM (≈ 12 µg/mL); against Pseudomonas aeruginosa [3] it was 5.26 µM (≈ 3 µg/mL); in series [7] it was over 25 µg/mL; with Staphylococcus aureus [5], 0.87 µM (≈ 0.496 µg/mL). Further, the MIC against Enterococcus faecalis [6] came out at 8.76 µM (≈ 5 µg/mL). In addition, the Ratio with Staphylococcus aureus [12] is on record as 25; in the series on Pseudomonas aeruginosa [11] it was over 50; in the series with Klebsiella pneumoniae [9] it was “<=20”.

Turning to `Cc1ccc(-c2cn(-c3ccc(C(=O)Nc4ncc([N+](=O)[O-])s4)c(O)c3)nn2)cc1`, the MIC was determined as 5.91 µM (≈ 2.5 µg/mL) in the series with Helicobacter pylori; 7.1 µM (≈ 3 µg/mL) in the series with Escherichia coli [2]; 303 µM (≈ 128 µg/mL) against Pseudomonas aeruginosa [3]; 25 µg/mL (≈ 59.2 µM) in series [7]; 1210 µM (≈ 512 µg/mL) against Staphylococcus aureus [5]; 75.8 µM (≈ 32 µg/mL) against Enterococcus faecalis [6]. The Cell growth inhibition in the series on RAW264.7 came out at 27.6%. The selectivity ratio in series [4] is 1.

Turning to `CC[C@@H](CO)NCCN[C@@H](CC)CO` [ETHAMBUTOL], 1.56 µg/mL (≈ 7.64 µM) was the least that counted as inhibitory in series [7] (MIC).

For the compound `CN1CCN(Cc2cn(-c3ccc(C(=O)Nc4ncc([N+](=O)[O-])s4)c(O)c3)nn2)CC1`, the MIC with Helicobacter pylori is 6.74 µM (≈ 3 µg/mL); against Klebsiella pneumoniae [1] it was 8.99 µM (≈ 4 µg/mL); against Pseudomonas aeruginosa [3] it was 144 µM (≈ 64 µg/mL); in series [7], over 25 µg/mL; against Staphylococcus aureus [5], 4.49 µM (≈ 2 µg/mL). Further, the Ratio in the series with Staphylococcus aureus [12] is 25; in the series on Klebsiella pneumoniae [9], “<=20”.

Consider `O=C(Nc1ncc([N+](=O)[O-])s1)c1ccc(-n2cc(CN3C(=O)C(=O)c4cc(Cl)ccc43)nn2)cc1O`, for which the MIC was 4.75 µM (≈ 2.5 µg/mL) in the series on Helicobacter pylori, 60.9 µM (≈ 32 µg/mL) in the series with Klebsiella pneumoniae [1], 487 µM (≈ 256 µg/mL) against Escherichia coli [2] and over 25 µg/mL in series [7].
